One assay has as its system HEK293. The experiment in a line: Cytotoxicity against HEK293 cells assessed as reduction in cell viability after 3 days by CellTiter-Glo assay. Format: cell-based, Homo sapiens. Background: Cellular ATP, detected with luciferase, serves as a proxy for viable cell number.
The subject of another assay is BJ. The experiment in a line: Cytotoxicity against human BJ cells assessed as reduction in cell viability after 3 days by CellTiter-Glo assay. Format: cell-based.
A further assay has as its system HepG2. Put plainly: Cytotoxicity against human HepG2 cells assessed as reduction in cell viability after 3 days by CellTiter-Glo assay. Format: cell-based.
Assay [1] has as its target T1, Bromodomain-containing protein 2 (Homo sapiens, UniProt P25440). The experiment in a line: Inhibition of BRD2 in human HD-MB03 cells assessed as reduction in c-Myc protein expression after 72 hrs by Hoechst 33342 staining based immunofluorescence assay. The assay is classed as cell-based. The procedure, abridged:
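HD-MB03 cells (3000/well, supplemented neurobasal medium) treated 24 h after plating with compound at 2 nM–40 μM final for 72 h. Imaged at 10x; nuclear masks from Hoechst used to quantify MYC per nucleus.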
Target sequence in this assay (P25440 whole entry, looked up): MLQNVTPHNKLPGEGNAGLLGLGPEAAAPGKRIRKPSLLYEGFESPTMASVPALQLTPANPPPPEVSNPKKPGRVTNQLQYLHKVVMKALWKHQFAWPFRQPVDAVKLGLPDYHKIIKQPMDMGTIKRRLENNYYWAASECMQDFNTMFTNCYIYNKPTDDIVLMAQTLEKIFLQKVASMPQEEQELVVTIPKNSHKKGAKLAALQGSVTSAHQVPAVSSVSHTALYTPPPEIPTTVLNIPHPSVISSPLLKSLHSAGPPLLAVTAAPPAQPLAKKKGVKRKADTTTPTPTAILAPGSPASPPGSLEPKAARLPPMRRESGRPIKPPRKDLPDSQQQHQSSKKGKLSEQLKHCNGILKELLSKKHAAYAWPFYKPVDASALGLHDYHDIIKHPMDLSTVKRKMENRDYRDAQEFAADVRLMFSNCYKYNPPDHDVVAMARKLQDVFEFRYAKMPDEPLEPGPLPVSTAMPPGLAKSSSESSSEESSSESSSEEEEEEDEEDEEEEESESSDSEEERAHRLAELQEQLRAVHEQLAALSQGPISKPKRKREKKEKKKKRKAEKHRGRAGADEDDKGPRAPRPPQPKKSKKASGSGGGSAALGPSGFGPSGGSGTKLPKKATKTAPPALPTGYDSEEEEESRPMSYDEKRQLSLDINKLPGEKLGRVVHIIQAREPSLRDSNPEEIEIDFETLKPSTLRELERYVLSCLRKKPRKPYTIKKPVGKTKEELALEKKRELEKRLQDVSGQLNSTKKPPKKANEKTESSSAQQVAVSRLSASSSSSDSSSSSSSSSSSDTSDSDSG

Assay [2] concerns the target T1, Bromodomain-containing protein 2. The experiment in a line: Inhibition of recombinant human BRD2 bromodomain 1 (49 to 170 residues) using biotin labeled peptide substrate preincubated for 15 mins followed by substrate addition measured after 1 hr by TR-FRET assay. The assay is classed as single protein. (TR-FRET usually uses a lanthanide donor and a delayed reading to cut background.)
Target sequence in this assay (P25440 whole entry): as the sequence (P25440 whole entry, looked up) above

Assay [3] is filed under the species Homo sapiens. Put plainly: Selectivity index, ratio of Kd for His-tagged BRD2 bromodomain 1 (unknown origin) to Kd for His-tagged BRD2 bromodomain 2 (unknown origin). The procedure, abridged: (§1)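 SPR at 15 °C: poly-His BRD2 bromodomain constructs capture-coupled (Ni2+/NTA plus EDC/NHS amine coupling) to ~450–530 RU, with a reference channel. Compounds run as 3-fold series from 2 μM, in duplicate, at 150 μL/min.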

The target of assay [4] is T1, Bromodomain-containing protein 2.
Target sequence in this assay (P25440 whole entry): as the sequence (P25440 whole entry, looked up) above
For assay [5] the target is unchanged. The experiment in a line: Binding affinity to His-tagged BRD2 bromodomain 1 (unknown origin) by SPR assay. Format: single protein. The procedure, abridged: as §1
Target sequence in this assay (P25440 whole entry): as the sequence (P25440 whole entry, looked up) above
On the technique in general: SPR reads the build-up and loss of mass on a sensor chip optically.

The target is the same in assay [6]. The experiment in a line: Binding affinity to His-tagged BRD2 bromodomain 2 (unknown origin) by SPR assay. An outline of the steps:
as §1
Target sequence in this assay (P25440 whole entry): as the sequence (P25440 whole entry, looked up) above

The species named for assay [7] is Homo sapiens. Put plainly: Selectivity index, ratio of Kd for BRD2 bromodomain 1 (74 to 194 residues) (unknown origin to Kd for BRD2 bromodomain 2 (348 to 455 residues) (unknown origin).
Assay [8] has as its target T1, Bromodomain-containing protein 2. The experiment in a line: Binding affinity to BRD2 bromodomain 1 (74 to 194 residues) (unknown origin) by ITC.
Target sequence in this assay (P25440 whole entry): as the sequence (P25440 whole entry, looked up) above
A short description of assay [9]: Cytotoxicity against human HD-MB03 cells assessed as reduction in cell viability after 5 days by CellTiter-Glo assay. Particulars: HD-MB03, 120 h.
A further assay deals with LOUCY. The experiment in a line: Cytotoxicity against human Loucy cells assessed as reduction in cell viability after 5 days by CellTiter-Glo assay. Particulars: 120 h.
Assay [10] is described as follows: Cytotoxicity against human NALM16 cells assessed as reduction in cell viability after 5 days by CellTiter-Glo assay. Particulars: NALM16, 120 h.

One may read the EC50 as the midpoint of the concentration-response curve. Regarding `Cc1sc2c(c1C)C(c1ccc(Cl)cc1)=N[C@@H](CC(=O)OC(C)(C)C)c1nnc(C)n1-2`, the EC50 result in the assay with HEK293, in the assay on BJ and with HepG2 was “Non-Toxic” throughout.
`COc1cc(OC)c2c(=O)[nH]c(-c3cc(C)c(OCCO)c(C)c3)nc2c1` [APABETALONE]: the concentration giving a half-maximal response (EC50) result with HEK293, in the assay on BJ and with HepG2 was “Non-Toxic” throughout.
Consider `CC(=O)N1c2ccc(-c3ccco3)cc2[C@H](NC(=O)OC(C)C)C[C@@H]1C`, for which the EC50 entry with HEK293, in the assay with BJ and in the assay on HepG2 was “Non-Toxic” throughout. For the same compound, in assay [1], the inhibition result is “Dose-dependent effect”.
Broadly, the IC50 is the point on the concentration scale where inhibition reaches its midpoint. As usually defined, the Kd is the constant that tells how readily two partners part at equilibrium. A lower Kd goes with higher affinity. On to `CC(=O)N1c2ccc(-c3cc[nH]c3)cc2[C@H](NC(=O)OC(C)C)C[C@@H]1C`, for which the IC50 in assay [2] stood at 2.48 µM; in assay [4] it was 0.41 µM. The Selectivity Index came out at 1.4 in the assay filed under Homo sapiens [3] and 4.6 in the assay filed under Homo sapiens [7]. The dissociation constant Kd in assay [5] stood at 0.104 µM; in assay [6], 0.077 µM.
`CC(=O)N1c2ccc(-c3ccc[nH]3)cc2[C@H](NC(=O)OC(C)C)C[C@@H]1C`: the concentration for half-maximal inhibition (IC50) in assay [2] and in [4] was 1.4 µM in each case. For the same compound, the Selectivity Index in the assay listed under Homo sapiens [3] was found to be 1.3; in the assay filed under Homo sapiens [7] it was 3.7. Besides, the Kd in assay [5] came out at 0.099 µM; in assay [6] it was 0.074 µM.
`CC(=O)N1c2ccc(-c3ccsc3)cc2[C@H](NC(=O)OC(C)C)C[C@@H]1C`: the figures for the IC50 in assay [2] and in assay [4] were 5.21 µM and 1.08 µM, respectively. Also, the Selectivity Index in the assay listed under Homo sapiens [3] amounted to 1.5; in the assay listed under Homo sapiens [7], 4.2. The equilibrium dissociation constant (Kd) was found to be 0.105 µM in assay [5] and 0.0717 µM in assay [8].
As for `CC(=O)N1c2ccc(-c3cccs3)cc2[C@H](NC(=O)OC(C)C)C[C@@H]1C`, the half-maximal inhibitory concentration (IC50) worked out at 1.77 µM in assay [2] and 0.83 µM in [4]. Further, the results for the Selectivity Index in the assay listed under Homo sapiens [3] and in the assay filed under Homo sapiens [7] were 1.1 and 2.9, respectively. The Kd in [5] came to 0.066 µM; in assay [8], 0.0613 µM.
`CCNC(=O)C[C@@H]1N=C(c2ccc(Cl)cc2)c2cc(OC)ccc2-n2c(C)nnc21` [MOLIBRESIB]: the EC50 entry in the assay on HEK293, in the assay with BJ and in the assay on HepG2 was “Non-Toxic” in each case.
Regarding `CC(=O)N1c2ccc(-c3ccc(C(=O)O)cc3)cc2[C@H](Nc2ccc(Cl)cc2)C[C@@H]1C`, the results for the IC50 in assay [2] and in assay [4] were 0.72 µM and 0.03 µM, respectively. Also, the 50% effective concentration (EC50) in assay [9] was 0.2 µM; in the assay with BJ, “Non-Toxic”; in the assay on LOUCY, 0.7 µM; in the assay on HepG2, “Non-Toxic”; in assay [10], 0.31 µM.
On to `CC(=O)N1c2ccc(-c3ccoc3)cc2[C@H](NC(=O)OC(C)C)C[C@@H]1C`, for which the concentration for half-maximal inhibition (IC50) in [2] was 5.8 µM; in [4], 1.91 µM. Besides, the values for the Selectivity Index in the assay listed under Homo sapiens [3] and in the assay filed under Homo sapiens [7] were 1.7 and 0.5, respectively. In addition, the results for the Kd in assay [5] and in assay [6] were 0.245 µM and 0.148 µM, respectively.

Source of the values: ChEMBL document CHEMBL4177706, “Exploiting a water network to achieve enthalpy-driven, bromodomain-selective BET inhibitors” (Bioorg Med Chem, 2018).
